Assay results from ChEMBL document CHEMBL4689842, “EUbOPEN Chemogenomics Library wave 1” (2021).

System: U2OS
Assay: Multiplex assay against U2OS
Format: toxicity, cell-based
Settings: human
Procedure, shortened: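 Per cents of healthy-nucleus cells form the tubulin, mitochondrial-mass and membrane-permeability phenotype values. Live cells were stained at seeding with Hoechst33342, BioTracker Green Microtubule Cytoskeleton Dye, MitoTracker Red and Annexin V Alexa Fluor 680. After compound addition they were imaged on a CQ1 microscope at 37°C and 5% CO2, and CellPathfinder machine-learning gating split them into Hoechst high-intensity objects or normal cells, normal cells into healthy, pyknosed or fragmented nuclei, and pyknosed cells into mitotic or apoptotic.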

[1] = 12 h, 1 µM, compound concentration 1 uM, replicate 1
[2] = 12 h, 1 µM, compound concentration 1 uM, replicate 2
[3] = 12 h, 10 µM, compound concentration 10 uM, replicate 1
[4] = 12 h, 10 µM, compound concentration 10 uM, replicate 2
[5] = 24 h, 1 µM, compound concentration 1 uM, replicate 1
[6] = 24 h, 1 µM, compound concentration 1 uM, replicate 2
[7] = 24 h, 10 µM, compound concentration 10 uM, replicate 1
[8] = 24 h, 10 µM, compound concentration 10 uM, replicate 2

O=c1[nH]c2ccccc2n1C1CCN(Cc2ccc(-c3[nH]c4cc5ncnc5cc4nc3-c3ccccc3)cc2)CC1
Population Apoptotic (%) [1]: 44% | Population Fragmented Nuclei (%) [1]: 6% | Population Healthy Nuclei (%) [1]: 87% | Population Hoechst High Intensity Objects (%) [1]: 5% | Population Membrane Permeable-Phenotype (%) [1]: 37% | Population Mitochondria Different-Phenotype (%) [1]: 11% | Population Mitotic Cells (%) [1]: 55% | Population Normal (%) [1]: 94% | Population Pyknosed Nuclei (%) [1]: 5% | Population Tubulin-Different-Phenotype (%) [1]: 24% | Total Cell Count [1]: 162 | Population Apoptotic (%) [2]: 37% | Population Fragmented Nuclei (%) [2]: 7% | Population Healthy Nuclei (%) [2]: 85% | Population Hoechst High Intensity Objects (%) [2]: 8% | Population Membrane Permeable-Phenotype (%) [2]: 25% | Population Mitochondria Different-Phenotype (%) [2]: 16% | Population Mitotic Cells (%) [2]: 62% | Population Normal (%) [2]: 91% | Population Pyknosed Nuclei (%) [2]: 7% | Population Tubulin-Different-Phenotype (%) [2]: 23% | Total Cell Count [2]: 124 | Population Apoptotic (%) [3]: 30% | Population Fragmented Nuclei (%) [3]: 19% | Population Healthy Nuclei (%) [3]: 66% | Population Hoechst High Intensity Objects (%) [3]: 4% | Population Membrane Permeable-Phenotype (%) [3]: 29% | Population Mitochondria Different-Phenotype (%) [3]: 61% | Population Mitotic Cells (%) [3]: 69% | Population Normal (%) [3]: 95% | Population Pyknosed Nuclei (%) [3]: 13% | Population Tubulin-Different-Phenotype (%) [3]: 100% | Total Cell Count [3]: 173 | Population Apoptotic (%) [4]: 46% | Population Fragmented Nuclei (%) [4]: 38% | Population Healthy Nuclei (%) [4]: 51% | Population Hoechst High Intensity Objects (%) [4]: 7% | Population Membrane Permeable-Phenotype (%) [4]: 54% | Population Mitochondria Different-Phenotype (%) [4]: 75% | Population Mitotic Cells (%) [4]: 53% | Population Normal (%) [4]: 92% | Population Pyknosed Nuclei (%) [4]: 9% | Total Cell Count [4]: 142 | Population Apoptotic (%) [5]: 42% | Population Fragmented Nuclei (%) [5]: 7% | Population Healthy Nuclei (%) [5]: 83% | Population Hoechst High Intensity Objects (%) [5]: 5% | Population Membrane Permeable-Phenotype (%) [5]: 31% | Population Mitochondria Different-Phenotype (%) [5]: 12% | Population Mitotic Cells (%) [5]: 57% | Population Normal (%) [5]: 94% | Population Pyknosed Nuclei (%) [5]: 9% | Population Tubulin-Different-Phenotype (%) [5]: 16% | Total Cell Count [5]: 211 | Population Apoptotic (%) [6]: 41% | Population Healthy Nuclei (%) [6]: 81% | Population Hoechst High Intensity Objects (%) [6]: 3% | Population Membrane Permeable-Phenotype (%) [6]: 14% | Population Mitochondria Different-Phenotype (%) [6]: 15% | Population Mitotic Cells (%) [6]: 58% | Population Normal (%) [6]: 96% | Population Pyknosed Nuclei (%) [6]: 11% | Total Cell Count [6]: 157 | Population Apoptotic (%) [7]: 55% | Population Fragmented Nuclei (%) [7]: 19% | Population Healthy Nuclei (%) [7]: 50% | Population Hoechst High Intensity Objects (%) [7]: 6% | Population Membrane Permeable-Phenotype (%) [7]: 53% | Population Mitochondria Different-Phenotype (%) [7]: 91% | Population Mitotic Cells (%) [7]: 44% | Population Normal (%) [7]: 93% | Population Pyknosed Nuclei (%) [7]: 30% | Total Cell Count [7]: 174 | Population Apoptotic (%) [8]: 80% | Population Fragmented Nuclei (%) [8]: 28% | Population Healthy Nuclei (%) [8]: 38% | Population Hoechst High Intensity Objects (%) [8]: 14% | Population Membrane Permeable-Phenotype (%) [8]: 72% | Population Mitochondria Different-Phenotype (%) [8]: 88% | Population Mitotic Cells (%) [8]: 19% | Population Normal (%) [8]: 85% | Population Pyknosed Nuclei (%) [8]: 32% | Population Tubulin-Different-Phenotype (%) [8]: 100% | Total Cell Count [8]: 130
